Among the data in PubChem BioAssay are growth inhibition values, retold here.

Activity calls are given as the source filed them.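 How the source made its calls, unless noted: active means growth inhibition above 25% in both replicates, a cutoff set 3 SD above the mean; inconclusive means above 25% in only one replicate; inactive means the rest.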

The first assay can be described thus: OD615 S. cerevisiae growth inhibition, permissive medium, pilot counter-assay, permissive growth control for S. cerevisiae lifespan shortening project (AID 705). The following applies: OD615, 24 h, at 10 µM, stronger effect = higher value. In outline:
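Material: engineered DeaD yeast; compound dosing: one dose 10 µM, DMSO 0.25% final; measure: yeast growth inhibition indicated by reduced 24 h OD615; detection: OD615 turbidity read; incubation: cells pre-grown 4 h, then 24 h compound exposure, 30 °C humidified; medium: permissive synthetic complete medium with raffinose and galactose carbon sources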
Regarding `CCN(CC)CCCNC(=O)c1cc2c(-c3ccc(Cl)cc3)nn(C)c2s1`, the growth inhibition was 0.63% (inactive).

Consider `O=C(NC1CCCC1)C(c1ccc(Cl)cc1)N1CCOCC1` (stereo not given), for which the growth inhibition is -10.9% (inactive).

On to `COC(=O)c1ccc2c(c1)NC(=O)C1CCCN21` (stereo not given), for which the growth inhibition is 7.72% (inactive).

Regarding `O=C(Nc1ccc2c(c1)OCO2)c1ccncc1`, the growth inhibition is -10.6% (inactive).

On to `COc1ccc(C2C3=C(CC(c4ccco4)CC3=O)Nc3ccccc3N2C(C)=O)cc1` (stereo not given), for which the growth inhibition is -19% (inactive).

`COc1cc(NC(=O)c2cc(C(C)C)on2)cc(OC)c1OC`: the growth inhibition is -12.3% (inactive).

For `COc1ccc2ccccc2c1C1CC(=O)N2CN(C3CCCCC3)CSC2=C1C#N` (stereo not given), the growth inhibition was 2.87% (inactive).

As for `CCC(=O)c1ccc(OCC(=O)Nc2nn3cnnc3s2)cc1`, the growth inhibition is -2.54% (inactive).

Regarding `CCOC(=O)N1CCC(Nc2c(N3CCN(c4cc(Cl)ccc4C)CC3)c(=O)c2=O)CC1`, the growth inhibition was 3.09% (inactive).

Take `c1ccc(Sc2nc(N3CCCCC3)nc(N3CCCCC3)n2)nc1`: the growth inhibition is 4.63% (inactive).

For `Cn1c(=O)c2c(nc(NCc3ccccc3)n2Cc2ccc(F)cc2)n(C)c1=O`, the growth inhibition is -2.42% (inactive).

As for `COc1ccc(-n2nnc3c(=O)n(CC(=O)N4CCCCC4)cnc32)cc1`, the growth inhibition is -0.235% (inactive).

`CCN(CC)CC(=O)Nc1cc(C)c2c(=O)oc3ccccc3c2n1`: the growth inhibition is -15.1% (inactive).

On to `Nn1c(SCc2ccccc2)nnc1-c1ccco1`, for which the growth inhibition is -8.86% (inactive).

On to `c1ccc(OCc2nnc3sc(C4COc5ccccc5O4)nn23)cc1` (stereo not given), for which the growth inhibition was 4.23% (inactive).

Consider `Cn1cnnc1SCc1ccc(C#N)cc1Cl`, for which the growth inhibition is -9.5% (inactive).

Consider `CCOc1ccc(C2C(C(=O)NC)=C(C)Nc3nc4ccccc4n32)cc1OC` (stereo not given), for which the growth inhibition was -4.37% (inactive).

With `Cc1sc2nc(SCC(=O)OC(C)C)n(C)c(=O)c2c1C`, the growth inhibition was -2.81% (inactive).

`O=C(O)CCc1n[nH]c(=S)[nH]c1=O`: the growth inhibition was -5.76% (inactive).

As to `COc1ccc(N2CCN(CCCNS(=O)(=O)c3ccc4c(c3)oc(=O)n4C)CC2)cc1`, the growth inhibition is -8.8% (inactive).

Consider `CCOc1cccc(NC(=O)c2ccc(S(=O)(=O)N3CCCC3)cc2)c1`, for which the growth inhibition is 0.65% (inactive).

For the molecule `O=C(CSc1nc2c(c(=O)n1-c1ccc(Br)cc1)SCC2)NCC1CCCO1` (stereo not given), the growth inhibition is -11.1% (inactive).

On to `COc1cccc(N2C(=O)C3ON(c4ccccc4)C(c4cccs4)C3C2=O)c1` (stereo not given), for which the growth inhibition is -13% (inactive).

As to `CC(C)n1c(CCC(=O)O)ccc1-c1ccccc1`, the growth inhibition is 3.21% (inactive).

Take `Cn1c(C(=O)NC2CCCCC2)cc2c(=O)n(C)c3ccccc3c21`: the growth inhibition is -10.6% (inactive).

As for `Cc1c(C(=O)NCC2CCCO2)sc2nc(-c3ccc(F)cc3)cn12` (stereo not given), the growth inhibition is 3.06% (inactive).

On to `CCCCOC(=O)CCc1n[nH]c(=O)[nH]c1=O`, for which the growth inhibition is -11.1% (inactive).

Consider `Cc1ccc(C(c2sc3ncnn3c2O)N2CCC(C)CC2)cc1` (stereo not given), for which the growth inhibition was 1.13% (inactive).

Turning to `C=CCc1ccccc1OCC(O)CN1CCN(c2ccccc2OC)CC1` (stereo not given), the growth inhibition is -21.5% (inactive).

Take `CC(=O)NCC(=O)NC1(C(=O)NC2CCCC2)CCCCC1`: the growth inhibition is -1.73% (inactive).

Take `CCN1CCN(C(CNS(=O)(=O)c2ccc(OC)cc2)c2cccnc2)CC1` (stereo not given): the growth inhibition was -0.57% (inactive).

Regarding `CCCNC(=O)Cc1cc(=O)[nH]c(=O)[nH]1`, the growth inhibition is -14.4% (inactive).

Regarding `O=C(Nc1ccccc1)OCCOc1ccccc1`, the growth inhibition is -9.16% (inactive).

Regarding `Cc1nc2ccc(S(=O)(=O)NC(C(=O)NC3CCCC3)C(C)C)cc2s1` (stereo not given), the growth inhibition was -5.81% (inactive).

For the molecule `COc1ccc(OC)c(C2CC(=O)N3CN(c4ccccc4)CSC3=C2C#N)c1` (stereo not given), the growth inhibition is 0.46% (inactive).

Turning to `Brc1ccc(-c2nnc(-c3ccccc3Br)o2)cc1`, the growth inhibition was 0.385% (inactive).

With `CC12C(=O)N(c3ccccn3)C(=O)C1C1C=CC2C1` (stereo not given), the growth inhibition is -13.3% (inactive).

As to `Cc1c(C(=O)NCC2CCCO2)sc2nc(-c3ccccc3)cn12` (stereo not given), the growth inhibition is 7.17% (inactive).

As for `Cc1ccc(C)c(C(=O)COC(=O)c2ccc(Br)o2)c1`, the growth inhibition was -12.9% (inactive).

On to `CCOc1ccc(NS(=O)(=O)c2ccc3[nH]c(=O)oc3c2)cc1`, for which the growth inhibition is -11.6% (inactive).

The next assay in a line: Restrictive medium S. cerevisiae growth inhibition, OD615, pilot screen of yeast lifespan reduction project, restrictive growth control (AID 706;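 active means growth inhibition above a set limit, 3 SD over mean compound inhibition, in both replicates, cut at about 43% in these data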;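 further: modified DeaD lifespan yeast strain shifted to restrictive glucose medium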). The following applies: OD615, 48 h, at 10 µM, stronger effect = higher value. In outline: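 material = engineered S. cerevisiae DeaD strain | medium = glucose-based CSMM-D restrictive medium | times = 4 h pre-incubation, 48 h exposure at 30 °C | technique = OD615 absorbance reading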
For `CCN(CC)CCCNC(=O)c1cc2c(-c3ccc(Cl)cc3)nn(C)c2s1`, the growth inhibition is 17.3% (inactive).

Take `O=C(NC1CCCC1)C(c1ccc(Cl)cc1)N1CCOCC1` (stereo not given): the growth inhibition was -6.79% (inactive).

For `COC(=O)c1ccc2c(c1)NC(=O)C1CCCN21` (stereo not given), the growth inhibition is 12.4% (inactive).

As for `O=C(Nc1ccc2c(c1)OCO2)c1ccncc1`, the growth inhibition was 0.215% (inactive).

As to `COc1ccc(C2C3=C(CC(c4ccco4)CC3=O)Nc3ccccc3N2C(C)=O)cc1` (stereo not given), the growth inhibition was -16.4% (inactive).

Take `COc1cc(NC(=O)c2cc(C(C)C)on2)cc(OC)c1OC`: the growth inhibition was 14.9% (inactive).

Turning to `COc1ccc2ccccc2c1C1CC(=O)N2CN(C3CCCCC3)CSC2=C1C#N` (stereo not given), the growth inhibition was 25.4% (inactive).

Take `CCC(=O)c1ccc(OCC(=O)Nc2nn3cnnc3s2)cc1`: the growth inhibition was 8.22% (inactive).

Turning to `CCOC(=O)N1CCC(Nc2c(N3CCN(c4cc(Cl)ccc4C)CC3)c(=O)c2=O)CC1`, the growth inhibition is 4.44% (inactive).

With `c1ccc(Sc2nc(N3CCCCC3)nc(N3CCCCC3)n2)nc1`, the growth inhibition is -1.59% (inactive).

Regarding `Cn1c(=O)c2c(nc(NCc3ccccc3)n2Cc2ccc(F)cc2)n(C)c1=O`, the growth inhibition was -16.9% (inactive).

Turning to `COc1ccc(-n2nnc3c(=O)n(CC(=O)N4CCCCC4)cnc32)cc1`, the growth inhibition was 4.3% (inactive).

Turning to `CCN(CC)CC(=O)Nc1cc(C)c2c(=O)oc3ccccc3c2n1`, the growth inhibition is -19.2% (inactive).

On to `Nn1c(SCc2ccccc2)nnc1-c1ccco1`, for which the growth inhibition was 3.38% (inactive).

On to `c1ccc(OCc2nnc3sc(C4COc5ccccc5O4)nn23)cc1` (stereo not given), for which the growth inhibition was 5.81% (inactive).

For the molecule `Cn1cnnc1SCc1ccc(C#N)cc1Cl`, the growth inhibition was -15.1% (inactive).

For `CCOc1ccc(C2C(C(=O)NC)=C(C)Nc3nc4ccccc4n32)cc1OC` (stereo not given), the growth inhibition was -0.94% (inactive).

For `Cc1sc2nc(SCC(=O)OC(C)C)n(C)c(=O)c2c1C`, the growth inhibition is 31.4% (inactive).

For the molecule `O=C(O)CCc1n[nH]c(=S)[nH]c1=O`, the growth inhibition was -17.3% (inactive).

As to `COc1ccc(N2CCN(CCCNS(=O)(=O)c3ccc4c(c3)oc(=O)n4C)CC2)cc1`, the growth inhibition is 2.4% (inactive).

Turning to `CCOc1cccc(NC(=O)c2ccc(S(=O)(=O)N3CCCC3)cc2)c1`, the growth inhibition was -11.1% (inactive).

As to `O=C(CSc1nc2c(c(=O)n1-c1ccc(Br)cc1)SCC2)NCC1CCCO1` (stereo not given), the growth inhibition was -8.53% (inactive).

Consider `COc1cccc(N2C(=O)C3ON(c4ccccc4)C(c4cccs4)C3C2=O)c1` (stereo not given), for which the growth inhibition is 15.5% (inactive).

Turning to `CC(C)n1c(CCC(=O)O)ccc1-c1ccccc1`, the growth inhibition was 4.49% (inactive).

Consider `Cn1c(C(=O)NC2CCCCC2)cc2c(=O)n(C)c3ccccc3c21`, for which the growth inhibition was -6.48% (inactive).

For `Cc1c(C(=O)NCC2CCCO2)sc2nc(-c3ccc(F)cc3)cn12` (stereo not given), the growth inhibition is 0.065% (inactive).

Take `CCCCOC(=O)CCc1n[nH]c(=O)[nH]c1=O`: the growth inhibition is -17.6% (inactive).

Regarding `Cc1ccc(C(c2sc3ncnn3c2O)N2CCC(C)CC2)cc1` (stereo not given), the growth inhibition was 10.3% (inactive).

Consider `C=CCc1ccccc1OCC(O)CN1CCN(c2ccccc2OC)CC1` (stereo not given), for which the growth inhibition is -25% (inactive).

Consider `CC(=O)NCC(=O)NC1(C(=O)NC2CCCC2)CCCCC1`, for which the growth inhibition was -24.5% (inactive).

For the molecule `CCN1CCN(C(CNS(=O)(=O)c2ccc(OC)cc2)c2cccnc2)CC1` (stereo not given), the growth inhibition is 8.5% (inactive).

For the molecule `CCCNC(=O)Cc1cc(=O)[nH]c(=O)[nH]1`, the growth inhibition was -17.8% (inactive).

With `O=C(Nc1ccccc1)OCCOc1ccccc1`, the growth inhibition was 4.62% (inactive).

As for `Cc1nc2ccc(S(=O)(=O)NC(C(=O)NC3CCCC3)C(C)C)cc2s1` (stereo not given), the growth inhibition is -1.42% (inactive).

With `COc1ccc(OC)c(C2CC(=O)N3CN(c4ccccc4)CSC3=C2C#N)c1` (stereo not given), the growth inhibition was 26.8% (inactive).

Take `Brc1ccc(-c2nnc(-c3ccccc3Br)o2)cc1`: the growth inhibition was -1.09% (inactive).

For the molecule `CC12C(=O)N(c3ccccn3)C(=O)C1C1C=CC2C1` (stereo not given), the growth inhibition is -4.06% (inactive).

As for `Cc1c(C(=O)NCC2CCCO2)sc2nc(-c3ccccc3)cn12` (stereo not given), the growth inhibition is 8.27% (inactive).

As for `Cc1ccc(C)c(C(=O)COC(=O)c2ccc(Br)o2)c1`, the growth inhibition was -17.1% (inactive).

On to `CCOc1ccc(NS(=O)(=O)c2ccc3[nH]c(=O)oc3c2)cc1`, for which the growth inhibition was -10.5% (inactive).
